Data on eleven compounds can be found in ChEMBL document CHEMBL1156585, “New NSAIDs-NO hybrid molecules with antiproliferative properties on human prostatic cancer cell lines” (Bioorg Med Chem Lett, 2008).

Calls of active or inactive are those of the source. The rule behind the calls is not given here.

Broadly, the inhibition is the share of the control response that was lost under treatment. Read a high inhibition as strong suppression. One may read the IC50 as the midpoint of a concentration-inhibition curve. A higher IC50 goes with lower potency.

The subject of experiment [1] is PC-3. The experiment can be described thus: Antiproliferative activity against human PC3 cells at 100 uM after 72 hrs by MTT assay. The class given is functional. Conditions: PC-3, 72 h. The method, boiled down:
(§1)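 PC3 prostate cancer cells kept in RPMI 1640 with 10% fetal calf serum at 37 °C, 5% CO₂. Seeded at 1.8 × 10⁴ cells/well, grown 3 days, then serum-starved 24 h to synchronize. Exposed to compounds at 1, 10, 50 and 100 µM (as solubility allows) in <0.1% DMSO for 72 h. Growth read by colorimetric MTT test.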
(Tetrazolium assays rely on reduction of a dye to a coloured formazan, in cell work by metabolically active cells.)

The target of experiment [2] is Prostaglandin G/H synthase 1 (Homo sapiens, UniProt P23219). Nature of the experiment: Inhibition of COX1 in human whole blood. The experiment is classed as tissue-based.
Sequence of Prostaglandin G/H synthase 1 (P23219 whole entry): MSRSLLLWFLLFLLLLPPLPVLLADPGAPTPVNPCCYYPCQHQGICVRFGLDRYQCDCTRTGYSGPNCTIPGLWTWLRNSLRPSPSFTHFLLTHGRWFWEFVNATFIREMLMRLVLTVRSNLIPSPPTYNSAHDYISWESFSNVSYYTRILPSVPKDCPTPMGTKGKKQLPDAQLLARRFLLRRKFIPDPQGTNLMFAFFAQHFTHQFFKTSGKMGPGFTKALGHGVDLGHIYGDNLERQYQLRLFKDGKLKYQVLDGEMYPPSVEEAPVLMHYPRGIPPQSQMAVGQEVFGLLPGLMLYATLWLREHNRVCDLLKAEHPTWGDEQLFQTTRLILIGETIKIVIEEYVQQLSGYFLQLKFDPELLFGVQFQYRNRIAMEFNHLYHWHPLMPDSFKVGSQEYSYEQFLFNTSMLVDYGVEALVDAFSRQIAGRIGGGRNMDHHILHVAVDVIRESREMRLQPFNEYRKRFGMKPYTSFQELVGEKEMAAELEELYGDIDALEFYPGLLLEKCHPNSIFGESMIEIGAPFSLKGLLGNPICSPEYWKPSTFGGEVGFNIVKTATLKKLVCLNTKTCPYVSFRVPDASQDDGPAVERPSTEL
For experiment [3], the target named is T1, Prostaglandin G/H synthase 2 (Homo sapiens, UniProt P35354).
T1 sequence (P35354 whole entry): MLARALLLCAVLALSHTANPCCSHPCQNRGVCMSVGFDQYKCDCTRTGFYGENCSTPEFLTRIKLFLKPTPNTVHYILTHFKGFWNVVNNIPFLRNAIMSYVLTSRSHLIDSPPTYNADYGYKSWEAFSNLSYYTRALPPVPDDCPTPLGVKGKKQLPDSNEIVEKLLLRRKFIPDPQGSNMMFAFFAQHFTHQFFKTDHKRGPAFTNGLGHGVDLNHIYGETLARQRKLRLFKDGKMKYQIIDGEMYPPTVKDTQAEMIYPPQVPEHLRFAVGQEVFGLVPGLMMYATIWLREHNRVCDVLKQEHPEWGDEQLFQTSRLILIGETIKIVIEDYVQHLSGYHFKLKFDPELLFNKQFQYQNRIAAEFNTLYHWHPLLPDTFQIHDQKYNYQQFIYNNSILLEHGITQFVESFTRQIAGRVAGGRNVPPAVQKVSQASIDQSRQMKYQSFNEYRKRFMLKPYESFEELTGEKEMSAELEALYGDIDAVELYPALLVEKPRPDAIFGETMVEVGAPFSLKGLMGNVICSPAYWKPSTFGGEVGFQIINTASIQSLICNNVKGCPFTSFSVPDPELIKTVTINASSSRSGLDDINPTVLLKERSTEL
The experiment can be described thus: Inhibition of COX2 in human whole blood. The experiment is classed as tissue-based.

In experiment [4] the test system is Blood. Nature of the experiment: Induction of profen release in human whole blood at 10 uM after 22 hrs by HPLC. The experiment is classed as functional. The method, boiled down:
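Same blood pool as the COX inhibition runs. Compound incubated 22 h, then the free profen released was measured as a percentage ratio.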

The test system of experiment [5] is PC-3. Nature of the experiment: Antiproliferative activity against human PC3 cells after 72 hrs by MTT assay. The class given is functional, cell-based. The conditions noted are these: PC-3, 72 h. An outline of the steps:
as §1

The subject of experiment [6] is Blood. Nature of the experiment: Induction of nitric oxide release in human whole blood after 6 hrs by EPR spectroscopy. The class given is functional, tissue-based.

In the experiment with PC-3 [1], `CC(COC(=O)C(C)c1ccc(C(=O)c2cccs2)cc1)O[N+](=O)[O-]` (stereo not drawn) gave an inhibition at 100 µM of 13%. Besides, the IC50 in experiment [2] is 570 nM; in experiment [3], 4560 nM. Besides, in the experiment on Blood [4], the Activity was 86%.
`CC(C(=O)O)c1cccc(C(=O)c2ccccc2)c1` (stereo not drawn) [KETOPROFEN] showed an inhibition at 100 µM in the experiment on PC-3 [1] of 0%.
With `CC(C(=O)O)c1ccc(C(=O)c2cccs2)cc1` (stereo not drawn) [SUPROFEN], in the experiment on PC-3 [1], the inhibition at 100 µM turned out to be 0%. The IC50 in experiment [2] was determined as 560 nM; in experiment [3], 2750 nM.
In the case of `CC(COC(=O)C(C)c1ccc2c(c1)[nH]c1ccc(Cl)cc12)O[N+](=O)[O-]` (stereo not drawn), the IC50 in the experiment on PC-3 [5] is 48000 nM; in experiment [2], 123000 nM; in experiment [3], 45000 nM. This compound had an Activity in the experiment on Blood [4] of 100%.
Turning to `CC(C(=O)OCC(CO[N+](=O)[O-])O[N+](=O)[O-])c1cccc(C(=O)c2ccccc2)c1` (stereo not drawn), in the experiment with PC-3 [1], the inhibition at 100 µM is 21%. For the same compound, the half-inhibitory concentration (IC50) in experiment [2] turned out to be 580 nM; in experiment [3], 740 nM. Also, the Activity in the experiment on Blood [4] is reported as 79%.
`CC(C(=O)OCCO[N+](=O)[O-])c1ccc2c(c1)[nH]c1ccc(Cl)cc12` (stereo not drawn): the figures for the IC50 (in the experiment with PC-3 [5]; in experiment [2]; in experiment [3]) were 48000 nM, 110000 nM and 65000 nM, respectively. Moreover, the Activity in the experiment with Blood [4] is 88%.
Compound `CC(C(=O)OCCO[N+](=O)[O-])c1ccc(C(=O)c2cccs2)cc1` (stereo not drawn) gave an inhibition at 100 µM in the experiment with PC-3 [1] of 7%. For the same compound, the IC50 in experiment [2] was 580 nM; in experiment [3], 5800 nM. Also, the Activity in the experiment with Blood [4] stood at 46%.
For the compound `CC(C(=O)OCCO[N+](=O)[O-])c1cccc(C(=O)c2ccccc2)c1` (stereo not drawn), at 100 µM the inhibition with PC-3 [1] was 26%. The IC50 in experiment [2] worked out at 450 nM; in experiment [3], 770 nM. Besides, in the experiment on Blood [4], the Activity turned out to be 73%.
`CC(C(=O)O)c1ccc2c(c1)[nH]c1ccc(Cl)cc12` (stereo not drawn) [CARPROFEN] displayed an inhibition at 100 µM with PC-3 [1] of 5%.
Turning to `CC(C(=O)OCC(CO[N+](=O)[O-])O[N+](=O)[O-])c1ccc(C(=O)c2cccs2)cc1` (stereo not drawn), the inhibition at 100 µM in the experiment with PC-3 [1] was 33%. Besides, the values for the IC50 in experiment [2] and in experiment [3] were 480 nM and 2700 nM, respectively. The compound further displayed an Activity in the experiment with Blood [4] of 73%.
As to `CC(COC(=O)C(C)c1cccc(C(=O)c2ccccc2)c1)O[N+](=O)[O-]` (stereo not drawn), the inhibition at 100 µM in the experiment on PC-3 [1] came out at 26%. In addition, the IC50 in experiment [2] amounted to 600 nM; in experiment [3], 730 nM. The outcome with Blood [6] was Active. Also, the Activity in the experiment on Blood [4] is recorded as 70%.
